Assay results collected from several papers.
Compare with care: the assays were run in different laboratories.
Hypoxanthine-guanine-xanthine phosphoribosyltransferase: Hypoxanthine-guanine-xanthine phosphoribosyltransferase (Plasmodium falciparum, UniProt P20035)
WDR5: WD repeat-containing protein 5 (WDR5, Homo sapiens, UniProt P61964)
CYP1B1: Cytochrome P450 1B1 (CYP1B1, Homo sapiens, UniProt Q16678)
HRH3: Histamine H3 receptor (HRH3, Homo sapiens, UniProt Q9Y5N1)
SLC10A2: Ileal sodium/bile acid cotransporter (SLC10A2, Homo sapiens, UniProt Q12908)
DRD5: D(1B) dopamine receptor (DRD5, Homo sapiens, UniProt P21918)

| SMILES | target | test | setting | Ki |
| --- | --- | --- | --- | --- |
| O=C1CN(CC[C@@H](CO)NCc2c[nH]c3c(O)ncnc23)S(=O)(=O)N1 | Hypoxanthine-guanine-xanthine phosphoribosyltransferase | enzyme activity, inhibitor | pH 7.4 | > 20 µM |
| O=C(NCc1cc(Cl)cc(Cl)c1)c1cccc(Cn2ccnc2)c1 | WDR5 | ligand displacement, TR-FRET |  | > 0.033 µM |
| CC(C)=CCc1c(O)cc(O)c2c1O[C@H](c1ccc(O)cc1)CC2=O | CYP1B1 | enzyme activity, inhibitor, fluorescence | 15 min, pH 7.4 | 0.17 µM |
| COc1cc(CNC(=O)c2cccc(CNC3=NCCN3)c2F)cc(OC)c1 | WDR5 | ligand displacement, TR-FRET |  | > 0.033 µM |
| CCCc1ccc(OCCCCCN2CCCCCC2)cc1 | HRH3 | ligand displacement, radioligand | cell membranes | 0.0563 µM |
| COC(=O)C1=C(C)NC(C)=C(C(=O)OC(C)C)C1c1cccc2nonc12 (centres unmarked) | SLC10A2 | transporter uptake, inhibitor |  | 19.4 µM |
| COc1ccc(C2=NN(C(C)C)C(=O)C3CC=CCC23)cc1-c1ccc(C(=O)N2CCC[C@@H]2C(N)=O)cc1 (mixture of isomers) | Class 1 phosphodiesterase PDEB1 (PDEB1, Trypanosoma brucei, UniProt Q8WQX9) | enzyme activity, inhibitor |  | 0.631 µM |
| CCc1ccc(OCCCCCCN2CCCC(C)C2)cc1 (centres unmarked) | HRH3 | ligand displacement, radioligand | cell membranes | 0.0741 µM |
| CN(C)c1ccc(/C=C/C=C2\CCc3ccc(OCCCN4CCCCC4)cc3C2=O)cc1 | HRH3 | ligand displacement, radioligand | cell membranes | 0.101 µM |
| CCOC(=O)C1=C(C)NC(C)=C(C(=O)OC)C1c1cccc(Cl)c1Cl (centres unmarked) | SLC10A2 | transporter uptake, inhibitor |  | 49.7 µM |
| O=C1CCCc2cc(OCc3ccc(OCCCN4CCCCC4)cc3)ccc21 | HRH3 | ligand displacement, radioligand | cell membranes | 0.019 µM |
| O=C1N[C@@H]([C@@H](CO)NCc2c[nH]c3c(O)ncnc23)CO1 | Hypoxanthine-guanine-xanthine phosphoribosyltransferase | enzyme activity, inhibitor | pH 7.4 | > 20 µM |
| Cc1nc(F)ccc1-c1cc(C(=O)NCc2ccc(Cl)c(Cl)c2)ccc1Cn1ccn(C)c1=N | WDR5 | ligand displacement, TR-FRET |  | > 0.033 µM |
| NS(=O)(=O)NC[C@@H](CO)NCc1c[nH]c2c(O)nc(O)nc12 | Hypoxanthine-guanine-xanthine phosphoribosyltransferase | enzyme activity, inhibitor | pH 7.4 | > 20 µM |
| C#Cc1ccc2cc(-c3ccccc3)c(=O)oc2c1 | CYP1B1 | enzyme activity, inhibitor, fluorescence | 6 min, pH 7.6 | 1.72 µM |
| CC(=O)S[C@@H]1CC2=CC(=O)CC[C@]2(C)[C@H]2CC[C@@]3(C)[C@@H](CC[C@@]34CCC(=O)O4)[C@H]12 | SLC10A2 | transporter uptake, inhibitor |  | 110 µM |
| C#Cc1ccc(-c2cc(=O)c3ccccc3o2)cc1 | CYP1B1 | enzyme activity, inhibitor, fluorescence | 6 min, pH 7.6 | 0.13 µM |
| CN1CCN(CC/C=C2/c3ccccc3Sc3ccc(S(=O)(=O)N(C)C)cc32)CC1 | SLC10A2 | transporter uptake, inhibitor |  | 808 µM |
| COc1ccc2c(c1)C(=O)N(CCCN1CCN(c3ccccc3OC)CC1)C2 | DRD5 | ligand displacement, radioligand |  | 8.29 µM |

| SMILES | target | test | setting | Ki |
| --- | --- | --- | --- | --- |
| O=C1CN(C[C@@H](CO)NCc2c[nH]c3c(O)nc(O)nc23)S(=O)(=O)N1 | Hypoxanthine-guanine-xanthine phosphoribosyltransferase | enzyme activity, inhibitor | pH 7.4 | > 20 µM |
| O=C1c2ccccc2CCN1CCCCN1CCN(c2cccc(Cl)c2Cl)CC1 | DRD5 | ligand displacement, radioligand |  | 2.38 µM |
| C#Cc1ccc2c(=O)cc(-c3ccccc3)oc2c1 | CYP1B1 | enzyme activity, inhibitor, fluorescence | 6 min, pH 7.6 | 0.42 µM |
| CCOC(=O)[C@](CC)(CCCS(=O)(=O)CCOCCOCCNC(=O)OC(C)(C)C)NC(=O)c1ccc(C2CC2)c(Cc2ccc(F)cc2)n1 | Cannabinoid receptor 2 (CNR2, Homo sapiens, UniProt P34972) | ligand displacement, radioligand | cell membranes | 0.045 µM |
| O=C1CCCc2cc(OCCCN3CCCCC3)ccc21 | HRH3 | ligand displacement, radioligand | cell membranes | 0.068 µM |
| O=C1CN(C[C@@H](CO)NCc2c[nH]c3c(O)ncnc23)S(=O)(=O)N1 | Hypoxanthine-guanine-xanthine phosphoribosyltransferase | enzyme activity, inhibitor | pH 7.4 | > 20 µM |
| CN1CCN(CCCOc2ccc(Nc3nccc(N4CCN(C)CC4)n3)cc2)CC1 | HRH3 | ligand displacement, radioligand | cell membranes | 0.646 µM |
| CCCCN1CCC(COC(=O)c2ccc(N)c(OCF)c2)CC1 | DRD5 | cell-free assay, radioligand |  | > 10 µM |
| NS(=O)(=O)c1cc2c(cc1Cl)NCNS2(=O)=O | SLC10A2 | transporter uptake, inhibitor |  | 2020 µM |
| C#Cc1ccccc1-c1cc(=O)c2ccccc2o1 | CYP1B1 | enzyme activity, inhibitor, fluorescence | 6 min, pH 7.6 | 0.61 µM |
| NS(=O)(=O)c1cc2c(cc1Cl)NC(C(Cl)Cl)NS2(=O)=O (centres unmarked) | SLC10A2 | transporter uptake, inhibitor |  | 377 µM |
| CN(C(=O)[C@@H]1Cc2ccccc2CN1C(=O)c1ccc(Cl)s1)c1ccc(N2CCCCC2=O)cc1 | Coagulation factor X (F10, Homo sapiens, UniProt P00742) | enzyme activity, inhibitor, absorbance |  | 28 µM |
| CN(C)c1ccc(/C=C/C=C2\CCc3cc(OCCCN4CCCCC4)ccc3C2=O)cc1 | HRH3 | ligand displacement, radioligand | cell membranes | 0.094 µM |
| CCCc1ccc(OCCCCCN2CCC(C)CC2)cc1 | HRH3 | ligand displacement, radioligand | cell membranes | 0.156 µM |
| CNC(=C[N+](=O)[O-])NCCSCc1ccc(CN(C)C)o1 | SLC10A2 | transporter uptake, inhibitor |  | 886 µM |
| CCCCCCCC/C=C\CCCCCCCC(=O)NC(CO)(CO)CO | DRD5 | ligand displacement, radioligand |  | > 10 µM |
| CN(C)c1ccc(/C=C2\CCc3cc(OCc4ccc(OCCCN5CCCCC5)cc4)ccc3C2=O)cc1 | HRH3 | ligand displacement, radioligand | cell membranes | 0.041 µM |
| CC(C(=O)O)c1cccc(C(=O)c2ccccc2)c1 (centres unmarked) | SLC10A2 | transporter uptake, inhibitor |  | 178 µM |
| OC[C@@]12C[C@@H]1[C@@H](n1cnc3c(NC(C4CCCC4)C4CCCC4)nc(Cl)cc31)[C@H](O)[C@@H]2O | DRD5 | cell-free assay, radioligand |  | 5.1 µM |
